An excerpt weighted towards active compounds, which were near 1.8% of everything screened.
Rce1 inh: blocks yeast Ras-converting enzyme | 290,000 tested, 0.27% active | Q03530 | calls only | yeast membranes, quenched prenylated peptide cleavage fluorescence;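 active = fall in fluorescence gain of 50% or more versus controls, with final raw signal at or below 3038400; inconclusive = same 50% fall but final raw signal above 3038400; inactive = fall in fluorescence gain under 50%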;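 note: plate controls were neutral control wells for no effect and wells lacking membranes for full effect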
Target sequence (Q03530 whole entry, looked up): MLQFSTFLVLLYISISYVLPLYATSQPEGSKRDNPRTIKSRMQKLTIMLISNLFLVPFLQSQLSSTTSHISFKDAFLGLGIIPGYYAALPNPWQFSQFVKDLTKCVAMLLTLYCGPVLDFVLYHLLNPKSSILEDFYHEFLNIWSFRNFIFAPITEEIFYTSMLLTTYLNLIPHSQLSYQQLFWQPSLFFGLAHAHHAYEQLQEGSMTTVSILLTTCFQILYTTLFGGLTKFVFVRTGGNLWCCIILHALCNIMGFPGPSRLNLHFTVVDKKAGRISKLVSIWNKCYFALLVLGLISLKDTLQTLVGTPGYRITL
Runt-SMMHC FRET: blocks binding of human RUNX1 Runt domain to CBFb-SMMHC; Q01196+Q13951; Cerulean-Runt/Venus-CBFb-SMMHC FRET ratio 530/480, 1 h; inhibition, % at 20 µM; 220,000 tested, 0.74% active; AID 1434;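 active = mean inhibition across duplicate retests at 20 µM reaching about 50%, limit read from the data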;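 note: 0% = DMSO wells and 100% = wells with excess untagged CBFb-SMMHC; inhibitors lower the FRET ratio by blocking Runt binding to CBFb-SMMHC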
Runt-CBFb FRET: inhibitors of human RUNX1 Runt domain binding to CBFb. Q01196+Q13951. Cerulean-Runt/Venus-CBFb FRET ratio 530/480, 1 h. inhibition, % at 20 µM. 220,000 tested, 0.46% active;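 active = inhibition over about 50% at 20 µM in the single-dose screen, limit read from the data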;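 note: 0% = DMSO wells and 100% = excess unlabeled CBFb competitor control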
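Schedule: protein complex preformed 1 h, compound exposure 1 h, room temperature, dark; test system: Cerulean-labeled Runt domain protein; amount: 100 nM per protein; buffer or medium: Tris 50 mM pH 7.5, KCl, K2SO4, 0.01% BSA; read-out: loss of energy transfer signal; detection: FRET fluorescence; controls: 5 µM unlabeled CBFb as full-inhibition high control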
RanGTP-Impb inh: disruptors of Ran-importin-beta complex formation – biochemical, FRET, CFP-Ran, YFP-importin-beta, homogeneous, primary screen. 300,000 tested, 1.1% active. AID 2216. cell-free CFP-Ran/YFP-importin-beta FRET ratio. inhibition, % (no concentration beside the values);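 active = more than half of the replicate wells show a fall in the fluorescence ratio signal beyond about 16%, limit read from the data, passing the limit was not always enough; inconclusive = exactly half of the replicate wells pass the set limit; inactive = fewer than half of replicates pass the limit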;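 note: 0% = DMSO wells and 100% = Ran loaded with GDP instead of GTP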
Platelet DG rel: platelet dense granule release activity; inhibition, %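 (compounds screened at 7.5 µM in platelet-rich plasma)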; human platelet-rich plasma, SFLLRN dense granule ATP release, luminescence; 300,000 tested, 0.22% active;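 active = mean replicate score, as percent of positive control, at or above 50; inconclusive = mean below 50 but at least one replicate at or above 50; inactive = mean and every replicate below 50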
Starred values were filed as active, the others as inactive; i = inactive; u = inconclusive; x = no result given; + = active, no number.

SMILES	Rce1 inh	Runt-SMMHC FRET	Runt-CBFb FRET	RanGTP-Impb inh	Platelet DG rel
C/C(N)=C(/C#N)C(=O)COC(=O)c1ccccc1C(=O)c1ccc(C)cc1	i	-2.8	-0.9	1.3	4.6
CCC(C)NC(=O)c1cn(CC)c2cc(N3CCN(C)CC3)c(F)cc2c1=O (stereo not given)	i	-2.8	-0.6	4.9	6.4
CC1CCCCN1Cc1nc2c(c(=O)n(C)c(=O)n2C)n1CCCc1ccccc1 (stereo not given)	i	x	x	1.8	55.5*
CCCCn1c(NC(C)=O)c(C#N)c2nc3ccccc3nc21	i	79.3*	33.0	30.3*	-10.2
C=CCn1c(SCC(=O)NCc2ccco2)nc2sc3c(c2c1=O)CCCC3	i	-2.3	-0.3	0.1	-1.0
CCN(CC)c1ccc(C2=NNC(=O)CC2C)cc1[N+](=O)[O-] (stereo not given)	i	-1.0	0.0	1.0	55.1*
CCCCCCSc1cc(-c2nc3cc(C)ccn3c2NCCCC)ccc1OC	+	x	x	4.5	-1.6
CC(=O)N(c1ccc2oc(=O)sc2c1)S(=O)(=O)c1ccc(C(=O)O)cc1	i	x	x	1.1	-11.6
NC(=O)CSc1nnc(-c2ccccc2)c(-c2ccccc2)n1	i	x	x	-4.9	-4.7
N#CC(C#N)=C1C=CC=CN1/C(=C\c1ccccc1Cl)C(=O)c1ccccc1	x	33.3	40.3	x	x
Cc1ccc(/C=N/NC(=O)c2nnn(-c3nonc3N)c2C(C)C)o1	+	x	x	7.0	10.9
COc1ccc([N+](=O)[O-])cc1NC(=O)CSc1nccc(C)n1	i	-6.3	-0.1	-1.8	1.9
O=C(O)c1ccc(N=Nc2c(O)[nH]c3ccccc23)cc1	i	-35.1	-9.0	-3.1	133.0*
Nc1cccc2c1C(=O)N(C(=O)c1ccc(S(=O)(=O)N3CCCCCC3)cc1)C2=O	i	57.8*	11.5	10.9	1.5
CCCCN(CC)Cc1ccc(CNC(=S)Nc2cccc(F)c2)o1	i	5.4	4.7	-1.1	-5.7
COC(=O)c1cccc(-n2c(=O)n(Cc3ccccc3)c(=O)c3[nH]cnc32)c1C	i	x	x	3.0	-4.1
Cc1nc2nc(-c3ccc(Cl)cc3)cn2nc1C	i	57.2*	61.3*	78.2*	7.9
COCCNC(=O)/C(C#N)=C/c1ccc(-c2ccc(S(=O)(=O)N3CCOCC3)cc2)o1	i	24.5	8.9	15.2*	-1.1
COc1ccc(CCNC(=O)CCc2ccc(S(=O)(=O)NCC(C)C)cc2)cc1	i	-1.5	-3.2	0.1	8.3
CCn1cc(C2C(C(=O)Nc3ccc(Br)cn3)=C(C)NC3=C2C(=O)CCC3)c(C)n1 (stereo not given)	i	73.5*	29.9	3.2	-40.0
CN(C)c1ccc(N/C=C/C(=O)c2ccco2)cc1	i	0.9	5.9	5.2	67.7*
CCN(CC)c1ccc(C(=O)c2ccccc2C(=O)O)c(O)c1	+	-6.7	-2.0	0.8	-2.2
Cc1ccc(C2=NN(C(=O)CCC(=O)O)C(c3cccs3)C2)cc1 (stereo not given)	i	-3.4	-0.7	-2.4	-2.5
CCC(C)n1c(=N)c(C#N)cc2c(=O)n3ccccc3nc21 (stereo not given)	i	95.4*	92.5*	177.4*	0.3
Fc1cccc(NC(=S)NCc2cccnc2)c1	i	-2.9	2.2	1.3	26.1
SMILES	Rce1 inh	Runt-SMMHC FRET	Runt-CBFb FRET	RanGTP-Impb inh	Platelet DG rel
N/C(Cc1ccc(Cl)c(Cl)c1)=N\OC(=O)c1ccc(Br)o1	i	1.5	0.4	-1.8	0.9
CN1/C(=C/C(=O)c2ccc(Cl)cc2)Sc2cc3c(cc21)OCO3	i	-78.6	-56.3	36.1*	-2.4
NS(=O)(=O)c1ccc(NC(=O)COC(=O)/C(=C/c2cccs2)c2cccs2)cc1	i	-1.8	-1.0	2.2	-3.2
C/C(=N\Nc1nc(-c2cc(C)ccc2C)cs1)c1cc2ccccc2oc1=O	i	-7.0	-1.7	2.9	10.9
N#CC1=C(N)Oc2cc(N)ccc2C1c1cccc(F)c1 (stereo not given)	i	x	x	38.2*	-5.3
CC(C)(C)NC(=O)CN(Cc1ccco1)C(=O)CCC(=O)Nc1nccs1	x	x	x	-0.9	1.4
O=C(Cc1ccccc1)N1CCN=C1SCc1cccc([N+](=O)[O-])c1	i	-0.9	0.4	-0.2	5.0
COc1ccc(/C=C2\N=C(c3ccccc3)N(c3ccc(C(=O)O)cc3)C2=O)cc1OC	i	-19.1	-8.8	25.8*	23.8
CCn1nc(NC(=O)c2ccccc2)c2cc3cccc(C)c3nc21	i	86.4*	61.9*	69.4*	-3.0
Cc1ccc2cc3c(NC(=O)CC(C)C)nn(C)c3nc2c1	i	-1.1	4.0	4.4	-6.3
N#CC1=C(N)Oc2cc(N)ccc2C1C1CCCCC1 (stereo not given)	i	81.6*	50.5*	96.6*	-2.5
CCOc1ccc(CCNC(=O)C(O)c2ccccc2)cc1 (stereo not given)	i	-0.2	-1.4	-1.0	-5.1
COc1cc(-c2nnc(-c3cccs3)o2)cc(OC)c1OC	i	-0.5	-1.2	2.2	-2.3
O=C(CN1CCN(C(=O)c2ccco2)CC1)N1CCc2[nH]c3ccccc3c2C1	i	-27.4	-24.0	29.3*	-2.6
CCOC(=O)N1CCN(C(=O)c2ccc3c(c2)sc2nc(-c4ccc(OC)cc4)cn23)CC1	i	7.0	4.7	4.7	0.2
CC(/C=N/n1c(COc2ccccc2)n[nH]c1=S)=C\c1ccco1	i	7.9	14.7	4.3	8.2
CC(Nc1ncnc2sccc12)c1ccccc1 (stereo not given)	i	x	x	27.8*	8.6
Cn1c(-c2cccc3ccccc23)n[nH]c1=S	i	7.3	4.0	0.3	5.7
CCOc1ccc(C2C(C(=O)OC)=CN(C(C)c3ccccc3)C=C2C(=O)OC)cc1 (stereo not given)	+	x	x	8.0	x
CN(C)c1ccc(/C=N/NC(=O)CNC(=O)c2ccc3c(c2)OCCO3)cc1	+	4.0	0.8	-0.8	22.8
Nc1nnc(-c2ccccc2Cl)s1	i	-0.5	5.2	-0.5	-2.2
CCCCOc1ccc(Cc2c(COCC)[nH]c(=S)[nH]c2=O)cc1	+	2.1	2.2	0.7	-1.4
CCCCNc1c(-c2ccc(SC(C)CC)c(OC)c2)nc2ccc(C)cn12 (stereo not given)	+	x	x	3.0	-0.8
CC1CCc2c(sc(Nc3nc4c(F)cccc4s3)c2C(N)=O)C1 (stereo not given)	i	85.8*	127.3*	170.1*	0.0
O=C(NNC1CC(=O)N(c2ccc(Br)cc2)C1=O)c1ccccn1 (stereo not given)	i	-7.8	0.2	u	-2.2
SMILES	Rce1 inh	Runt-SMMHC FRET	Runt-CBFb FRET	RanGTP-Impb inh	Platelet DG rel
Oc1ccc(-c2nc3ccccc3s2)c(O)c1	i	8.3	6.2	-4.5	16.3
CC(C)[C@H](NS(=O)(=O)c1cccc(C(F)(F)F)c1)C(=O)OCC(N)=O	i	-0.6	-1.3	x	1.1
COc1ccc(OC)c(C2C3CN(C(C)C)CC=C3C(C#N)=C(N)C2(C#N)C#N)c1 (stereo not given)	i	79.3*	41.6	30.5*	2.7
Cc1cccc2sc(N(CCN(C)C)C(=O)c3ccc4ccccc4c3)nc12	+	x	x	-1.0	-4.7
N#Cc1cc2c(=O)n3ccccc3nc2n(CCCn2ccnc2)c1=N	i	40.3	11.7	140.5*	-1.2
CCCc1cc(=O)oc2cc(OCC(=O)NCCc3c[nH]c4ccc(OC)cc34)ccc12	i	x	x	1.0	-1.7
